Test results from ChEMBL document CHEMBL1137457, “5'-O-masked 2'-deoxyadenosine analogues as lead compounds for hepatitis C virus (HCV) therapeutic agents” (Bioorg Med Chem, 2007).

Assays:
[1] = Cytotoxicity against Huh7 cells by XTT assay; format: cell-based; conditions: human, huh-7
Method in brief: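 Cytotoxicity in the replicon-bearing cells measured by XTT tetrazolium assay per manufacturer's protocol; CC50 averaged from at least three independent experiments.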

[2] = Antiviral index, ratio of CC50 for Huh7 cells to EC50 for HCV replication; format: functional, Huh-7
Method in brief: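 Antiviral index calculated as 50% toxic dose (XTT, replicon cells) divided by 50% effective dose (luciferase replicon read-out after two days); from at least three independent experiments.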

Hepatitis C virus = assay: Inhibition of HCV replication in Huh7 cells after 48 hrs by luciferase assay; format: functional, organism-based, Hepacivirus hominis; conditions: Huh-7, 48 h
Method in brief: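 HCV subgenomic replicon cells carrying luciferase reporter; replicon inhibition read by luciferase after two-day incubation with compound; EC50 averaged from at least three independent experiments.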

In the case of `O[C@H]1C[C@H](n2cnc3c(Cl)ncnc32)O[C@@H]1COCc1ccccc1`, the CC50 [1] is reported as 178 µM, the “Ratio CC50/EC50” value [2] is reported as 10.1 and the EC50 (Hepatitis C virus) is reported as 17.7 µM.

With `CN(C)c1ncnc2c1ncn2[C@H]1C[C@H](O)[C@@H](COC(=O)c2ccccc2)O1` the CC50 [1] was > 200 µM, the “Ratio CC50/EC50” value [2] was >9 and the EC50 (Hepatitis C virus) was 22.3 µM.

In the case of `CSc1ncnc2c1ncn2[C@H]1C[C@H](O)[C@@H](COC(=O)c2ccccc2)O1`, the EC50 (Hepatitis C virus) is reported as > 100 µM.

For `O=C(OC[C@@H]1C[C@@H](O)[C@H](n2cnc3c(Cl)ncnc32)O1)c1ccccc1`, the CC50 [1] was 70.5 µM, the “Ratio CC50/EC50” value [2] was 1.9 and the EC50 (Hepatitis C virus) was 38.1 µM.

For `CC(C)(C)C(=O)OC[C@H]1O[C@@H](n2cnc3c(Cl)ncnc32)C[C@@H]1O`, the CC50 [1] was 177 µM, the “Ratio CC50/EC50” value [2] was 6.3 and the EC50 (Hepatitis C virus) was 28 µM.

In the case of `COc1ccc(C(=O)OC[C@H]2O[C@@H](n3cnc4c(Cl)ncnc43)C[C@@H]2O)cc1`, the CC50 [1] is reported as 76.4 µM, the “Ratio CC50/EC50” value [2] is reported as 9.1 and the EC50 (Hepatitis C virus) is reported as 8.4 µM.

With `Cc1cc(C)c(C(=O)OC[C@H]2O[C@@H](n3cnc4c(Cl)ncnc43)C[C@@H]2O)c(C)c1` the CC50 [1] was 91 µM, the “Ratio CC50/EC50” value [2] was <1.8 and the EC50 (Hepatitis C virus) was > 50 µM.

For `O=C(OC[C@H]1C[C@@H](n2cnc3c(Cl)ncnc32)[C@@H]1CO)c1ccccc1`, the CC50 [1] was 20 µM, the “Ratio CC50/EC50” value [2] was 3.1 and the EC50 (Hepatitis C virus) was 6.4 µM.

With `O=C(OC[C@H]1O[C@@H](n2cnc3c(Cl)ncnc32)[C@H](O)[C@@H]1O)c1ccccc1` the CC50 [1] was 97.3 µM, the “Ratio CC50/EC50” value [2] was 2.4 and the EC50 (Hepatitis C virus) was 41 µM.

With `O=C(OC[C@H]1O[C@@H](n2cnc3c(Cl)ncnc32)C[C@@H]1O)c1ccccc1` the CC50 [1] was 111 µM, the “Ratio CC50/EC50” value [2] was 18.2 and the EC50 (Hepatitis C virus) was 6.1 µM.

With `OC[C@H]1O[C@@H](n2cnc3c(Cl)ncnc32)C[C@@H]1O` the CC50 [1] was 173 µM, the “Ratio CC50/EC50” value [2] was 3.7 and the EC50 (Hepatitis C virus) was 47.2 µM.

For `OC[C@@H]1C[C@@H](O)[C@H](n2cnc3c(Cl)ncnc32)O1`, the CC50 [1] was > 200 µM, the “Ratio CC50/EC50” value [2] was >3.1 and the EC50 (Hepatitis C virus) was 64.1 µM.

With `OCC(CO)CCn1cnc2c(Cl)ncnc21` the CC50 [1] was > 200 µM, the “Ratio CC50/EC50” value [2] was >2.5 and the EC50 (Hepatitis C virus) was 80.8 µM.

In the case of `Nc1ncnc2c1ncn2[C@H]1C[C@H](O)[C@@H](COC(=O)c2ccccc2)O1`, the CC50 [1] is reported as > 200 µM, the “Ratio CC50/EC50” value [2] is reported as >1.9 and the EC50 (Hepatitis C virus) is reported as 105 µM.

For `O=C(OC[C@H]1O[C@@H](n2cnc3c(O)ncnc32)C[C@@H]1O)c1ccccc1`, the EC50 (Hepatitis C virus) was > 100 µM.

For `OC[C@H]1C[C@@H](n2cnc3c(Cl)ncnc32)[C@@H]1CO`, the CC50 [1] was > 200 µM, the “Ratio CC50/EC50” value [2] was 4.3 and the EC50 (Hepatitis C virus) was 46.1 µM.

With `O=C(OCC(CO)CCn1cnc2c(Cl)ncnc21)c1ccccc1` (configuration not stated) the CC50 [1] was 108 µM, the “Ratio CC50/EC50” value [2] was 8.1 and the EC50 (Hepatitis C virus) was 13.3 µM.

For `CCCC(=O)OC[C@H]1O[C@@H](n2cnc3c(Cl)ncnc32)C[C@@H]1O`, the CC50 [1] was > 200 µM, the “Ratio CC50/EC50” value [2] was >6.6 and the EC50 (Hepatitis C virus) was 30.3 µM.

In the case of `C=CCOC[C@H]1O[C@@H](n2cnc3c(Cl)ncnc32)C[C@@H]1O`, the CC50 [1] is reported as 140 µM, the “Ratio CC50/EC50” value [2] is reported as 5.7 and the EC50 (Hepatitis C virus) is reported as 24.5 µM.

With `OC[C@H]1O[C@@H](n2cnc3c(Cl)ncnc32)[C@H](O)[C@@H]1O` the CC50 [1] was > 200 µM, the “Ratio CC50/EC50” value [2] was >6.5 and the EC50 (Hepatitis C virus) was 31 µM.

In the case of `O=S(=O)(OC[C@H]1O[C@@H](n2cnc3c(Cl)ncnc32)C[C@@H]1O)c1ccccc1`, the CC50 [1] is reported as 146 µM, the “Ratio CC50/EC50” value [2] is reported as 5.1 and the EC50 (Hepatitis C virus) is reported as 28.8 µM.

With `NC(=O)c1ncn([C@@H]2O[C@H](CO)[C@@H](O)[C@H]2O)n1` [RIBAVIRIN] the CC50 [1] was > 200 µM, the “Ratio CC50/EC50” value [2] was >3.7 and the EC50 (Hepatitis C virus) was 54.8 µM.
